pIC50: −log10 of the molar value. The source made the active and inactive calls. The calls are words filed in the database; no cut-off is given here.
Experiments:
[1] = Cytotoxicity against human HuH7 cells after 72 hrs by SRB assay; assay type: functional, cell-based; details: Huh-7, 72 h
Outline: (§1)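 Sulforhodamine B assay. Cells seeded at 2000–10,000/well and treated the next day in triplicate with ten concentrations (DMSO vehicle, under 1% final) for 24, 48 or 72 h at 37 °C, 5% CO2. Fixed with ice-cold TCA for 1 h at 4 °C, stained with 0.4% SRB in 1% acetic acid, dye solubilized in 10 mM Tris base, A515 read. % inhibition = 100 × (1 − OD drug/OD DMSO). IC50 taken from dose–response curves.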

[2] = Cytotoxicity against human HCT116 cells after 72 hrs by SRB assay; assay type: functional, cell-based; details: HCT-116, 72 h
Outline: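 SRB screen. Cells seeded at 2000–10,000/well and treated next day for 72 h with 40, 20, 10, 5 and 2.5 µM (DMSO under 1%). TCA fixation, 0.4% SRB staining, Tris solubilization, absorbance at 515 nm. Growth inhibition calculated relative to DMSO-only wells. IC50 derived from the five-concentration inhibition percentages.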

T47D = assay: Cytotoxicity against human T47D cells after 72 hrs by SRB assay; assay type: functional, cell-based
HepG2 [3] = assay: Cytotoxicity against human HepG2 cells after 72 hrs by SRB assay; assay type: functional, cell-based; details: HepG2, 72 h; outline: as §1
[4] = Cytotoxicity against human Hep3B cells after 72 hrs by SRB assay; assay type: functional, cell-based, Hep 3B2
Outline: (§2)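 Liver cancer cell panel, SRB assay after 72 h exposure to ten concentrations (DMSO vehicle under 1%). TCA-fixed, SRB-stained, absorbance at 515 nm. Percent cell death calculated against DMSO-only wells, and IC50 read from dose–response curves.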

PLC = assay: Cytotoxicity against human PLC cells after 72 hrs by SRB assay; assay type: functional, cell-based; outline: as §2
[5] = Cytotoxicity against human SKHEP1 cells after 72 hrs by SRB assay; assay type: functional, cell-based; details: SK-HEP1, 72 h; outline: as §2
[6] = Cytotoxicity against human Mahlavu cells after 72 hrs by SRB assay; assay type: functional, cell-based; outline: as §1
[7] = Cytotoxicity against human FOCUS cells after 72 hrs by SRB assay; assay type: functional, cell-based; outline: as §1
[8] = Cytotoxicity against human SNU182 cells after 72 hrs by SRB assay; assay type: functional, cell-based; details: SNU-182, 72 h; outline: as §2
[9] = Cytotoxicity against human SNU475 cells after 72 hrs by SRB assay; assay type: functional, cell-based, SNU-475; outline: as §2
Huh-7 [10] = assay: Cytotoxicity against human HuH7 cells assessed as condensed apoptotic nuclei after 72 hrs by Hoechst […] staining-based fluorescence microscopy; assay type: functional, cell-based
FOCUS = assay: Cytotoxicity against human FOCUS cells assessed as condensed apoptotic nuclei after 72 hrs by Hoechst […] staining-based fluorescence microscopy; assay type: functional, cell-based
Mahlavu [11] = assay: Induction of apoptosis in human Mahlavu cells assessed as PARP cleavage at IC50 after 72 hrs by Western blotting analysis; assay type: functional, cell-based
Mahlavu [12] = assay: Induction of […] in human Mahlavu cells assessed as PARP cleavage at IC50 after 72 hrs by Western blotting analysis; assay type: functional, cell-based
Mahlavu [13] = assay: Induction of apoptosis in human Mahlavu cells assessed as Bcl2 expression at IC50 after 72 hrs by Western blotting analysis; assay type: functional, cell-based
Mahlavu [14] = assay: Induction of apoptosis in human Mahlavu cells assessed as total cytochrome c level at IC50 after 72 hrs by Western blotting analysis; assay type: functional, cell-based
Huh-7 [15] = assay: Reduction in intrinsic cellular ATP consumption in human HuH7 cells at IC50 after 24 hrs by bioluminescence assay; assay type: functional, cell-based
Outline: (§3)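 Cells treated for 24 h, with staurosporine as positive control and DMSO-only controls. 20 µg lysate protein in kinase buffer (40 mM Tris-HCl pH 7.6, 20 mM MgCl2, 0.1 mg/ml BSA), no exogenous ATP added. Luciferase ATP-detection reagent added, 10 min in the dark at room temperature, then luminescence read. Higher signal taken as reduced ATP consumption.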

Mahlavu [16] = assay: Reduction in intrinsic cellular ATP consumption in human Mahlavu cells at IC50 after 24 hrs by bioluminescence assay; assay type: functional, cell-based; outline: as §3
[17] = Cytotoxicity against human HuH7 cells after 24 hrs by SRB assay; assay type: functional, cell-based; details: Huh-7, 24 h; outline: as §1
HepG2 [18] = assay: Cytotoxicity against human HepG2 cells after 24 hrs by SRB assay; assay type: functional, cell-based; details: HepG2, 24 h; outline: as §1
[19] = Cytotoxicity against human Mahlavu cells after 24 hrs by SRB assay; assay type: functional, cell-based; outline: as §1
[20] = Cytotoxicity against human FOCUS cells after 24 hrs by SRB assay; assay type: functional, cell-based; outline: as §1
[21] = Cytotoxicity against human HuH7 cells after 48 hrs by SRB assay; assay type: functional, cell-based; details: Huh-7, 48 h; outline: as §1
HepG2 [22] = assay: Cytotoxicity against human HepG2 cells after 48 hrs by SRB assay; assay type: functional, cell-based; details: HepG2, 48 h; outline: as §1
[23] = Cytotoxicity against human Mahlavu cells after 48 hrs by SRB assay; assay type: functional, cell-based; outline: as §1
[24] = Cytotoxicity against human FOCUS cells after 48 hrs by SRB assay; assay type: functional, cell-based; outline: as §1
Huh-7 [25] = assay: Cytotoxicity against human HuH7 cells at 2.5 to 40 uM by RT-CES method; assay type: functional, cell-based; details: TDE = time-dependent effect
Outline: (§4)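 Real-time impedance sensing (xCELLigence) on E-96 plates, run in triplicate. 2000 cells/well seeded; the next day medium was partly replaced and the compound added at 40, 20, 10, 5 or 2.5 µM, with DMSO-only and medium-only wells. Cell Index recorded every 30 min for at least 120 h at 37 °C, 5% CO2.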

HepG2 [26] = assay: Cytotoxicity against human HepG2 cells at 2.5 to 40 uM by RT-CES method; assay type: functional, cell-based; details: TDE = time-dependent effect; outline: as §4
Mahlavu [27] = assay: Cytotoxicity against human Mahlavu cells at 2.5 to 40 uM by RT-CES method; assay type: functional, cell-based; details: TDE = time-dependent effect; outline: as §4
Huh-7 [28] = assay: Induction of senescence in human HuH7 cells at IC50 to IC100 after 3 to 6 days by BrdU staining-based assay; assay type: functional, cell-based
Outline: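 Huh7 cells (5000) on coverslips in 6-well plates, treated with compound at IC50 and IC100, doxorubicin 25 ng/ml, or DMSO for 3 and 6 days. Medium refreshed 24 h before assay, containing 30 µM BrdU in one plate. SA-β-gal staining and BrdU incorporation assessed in parallel.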

Huh-7 [29] = assay: Cytotoxicity against human HuH7 cells measured every 30 mins up to 120 hrs by RT-CES method
HepG2 [30] = assay: Cytotoxicity against human HepG2 cells measured every 30 mins up to 120 hrs by RT-CES method
Mahlavu [31] = assay: Cytotoxicity against human Mahlavu cells measured every 30 mins up to 120 hrs by RT-CES method

| Structure (SMILES) | pIC50 [1] | pIC50 [2] | pIC50 (T47D) | pIC50 (HepG2 [3]) | pIC50 [4] | pIC50 (PLC) | pIC50 [5] | pIC50 [6] | pIC50 [7] | pIC50 [8] | Activity (Huh-7 [10]) | Activity (FOCUS) | Activity (Mahlavu [11]) | Activity (Mahlavu [12]) | Activity (Mahlavu [13]) | Activity (Mahlavu [14]) | Activity (Huh-7 [15]) | Activity (Mahlavu [16]) | further results |
| --- | --- | --- | --- | --- | --- | --- | --- | --- | --- | --- | --- | --- | --- | --- | --- | --- | --- | --- | --- |
| FC(F)(F)c1ccc(N2CCN(c3ncnc4c3ncn4C3CCCC3)CC2)cc1 | 6.70 | > 7.00 | > 7.00 | 6.70 | 6.10 | 5.19 | 6.70 | 7.00 | 7.00 | 5.02 | Active | Active | inactive | inactive | inactive | inactive | Active | Active | IC50 ([9]; snu-475): Not Active; pIC50 [17]: 5.57; pIC50 (HepG2 [18]): 5.92; pIC50 [19]: 4.30; pIC50 [20]: 4.78; pIC50 [21]: 5.85; pIC50 (HepG2 [22]): 6.10; pIC50 [23]: 6.52; pIC50 [24]: 6.52; Activity (Huh-7 [25]): tde; Activity (HepG2 [26]): tde; Activity (Mahlavu [27]): tde; Activity (Huh-7 [28]): Active; Activity (Huh-7 [29]): Dose-dependent effect; Activity (HepG2 [30]): Dose-dependent effect; Activity (Mahlavu [31]): Dose-dependent effect |
| FC(F)(F)c1ccc(N2CCN(c3ncnc4[nH]cnc34)CC2)cc1 | 5.49 | 5.29 | 4.40 | 5.43 | 5.17 | 4.98 | 5.31 | 5.64 | 5.54 | 4.26 | Active | Active | inactive | inactive | inactive | inactive | Active | Active | pIC50 ([9]; Homo sapiens, SNU-475, 72 h, read-out: IC50): 5.02 |
